Laboratory results: ChEMBL document CHEMBL1156681, “Synthesis, anti-bacterial, anti-asthmatic and anti-diabetic activities of novel N-substituted-2-(4-phenylethynyl-phenyl)-1H-benzimidazoles and N-substituted 2[4-(4,4-dimethyl-thiochroman-6-yl-ethynyl)-phenyl)-1H-benzimidazoles” (2008)
Converted amounts (≈) assume the structure as drawn. The source made the active and inactive calls. No cut-off for these calls is given here.

Tests used:
[1] = test system: Staphylococcus aureus; assay: Antibacterial activity against Staphylococcus aureus at 0.1 ug/ml after 48 hrs by tube dilution method; format: functional, organism-based
Method in brief: (§1)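 Compounds dissolved in DMSO and tested by tube dilution at […]. Tubes were incubated at 37 °C for 48 h. Growth was scored against the DMSO control as poor, medium or confluent (no inhibition). MIC was taken from the dilution series. Cephalexin served as the reference antibacterial and DMSO as the solvent control.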

[2] = test system: Staphylococcus aureus; assay: Antibacterial activity against Staphylococcus aureus at 1 ug/ml after 48 hrs by tube dilution method; format: functional, organism-based; method in brief: as §1
[3] = test system: Staphylococcus aureus; assay: Antibacterial activity against Staphylococcus aureus at 10 ug/ml after 48 hrs by tube dilution method; format: functional, organism-based; method in brief: as §1
[4] = test system: Staphylococcus aureus; assay: Antibacterial activity against Staphylococcus aureus at 100 ug/ml after 48 hrs by tube dilution method; format: functional, organism-based; method in brief: as §1
[5] = test system: Staphylococcus aureus; assay: Antibacterial activity against Staphylococcus aureus at 200 ug/ml after 48 hrs by tube dilution method; format: functional, organism-based; method in brief: as §1
[6] = test system: Staphylococcus aureus; assay: Antibacterial activity against Staphylococcus aureus at 500 ug/ml after 48 hrs by tube dilution method; format: functional, organism-based; method in brief: as §1
[7] = test system: Staphylococcus aureus; assay: Antibacterial activity against Staphylococcus aureus after 48 hrs by tube dilution method; format: functional; method in brief: as §1
[8] = test system: Salmonella typhimurium; assay: Antibacterial activity against Salmonella Typhimurium at 0.1 ug/ml after 48 hrs by tube dilution method; format: functional, organism-based; conditions: Salmonella enterica subsp. enterica serovar Typhimurium; method in brief: as §1
[9] = test system: Salmonella typhimurium; assay: Antibacterial activity against Salmonella Typhimurium at 1 ug/ml after 48 hrs by tube dilution method; format: functional, organism-based; conditions: Salmonella enterica subsp. enterica serovar Typhimurium; method in brief: as §1
[10] = test system: Salmonella typhimurium; assay: Antibacterial activity against Salmonella Typhimurium at 200 ug/ml after 48 hrs by tube dilution method; format: functional, organism-based; conditions: Salmonella enterica subsp. enterica serovar Typhimurium; method in brief: as §1
[11] = test system: Salmonella typhimurium; assay: Antibacterial activity against Salmonella Typhimurium at 500 ug/ml after 48 hrs by tube dilution method; format: functional, organism-based; conditions: Salmonella enterica subsp. enterica serovar Typhimurium; method in brief: as §1
[12] = test system: Salmonella typhimurium; assay: Antibacterial activity against Salmonella Typhimurium after 48 hrs by tube dilution method; format: functional, Salmonella enterica subsp. enterica serovar Typhimurium; conditions: Salmonella enterica; method in brief: as §1
[13] = target: T1, Tyrosine-protein phosphatase non-receptor type 1 (Homo sapiens) (UniProt P18031); assay: Inhibition of human recombinant PTP1B at 0.3 uM after 30 mins relative to control
T1 sequence (whole entry): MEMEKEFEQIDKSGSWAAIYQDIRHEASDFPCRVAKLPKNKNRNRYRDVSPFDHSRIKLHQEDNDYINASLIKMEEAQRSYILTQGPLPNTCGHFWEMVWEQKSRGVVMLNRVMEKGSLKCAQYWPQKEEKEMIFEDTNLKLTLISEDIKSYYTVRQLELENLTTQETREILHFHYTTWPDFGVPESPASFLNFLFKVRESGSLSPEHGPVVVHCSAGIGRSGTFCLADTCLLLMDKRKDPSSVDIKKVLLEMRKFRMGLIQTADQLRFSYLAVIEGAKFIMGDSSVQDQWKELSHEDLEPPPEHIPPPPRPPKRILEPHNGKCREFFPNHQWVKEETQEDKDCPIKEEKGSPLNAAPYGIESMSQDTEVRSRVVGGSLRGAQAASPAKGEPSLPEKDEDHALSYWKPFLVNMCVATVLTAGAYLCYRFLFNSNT
Method in brief: (§2)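 In-house human recombinant PTP-1B (~35 ng) was assayed with p-nitrophenyl phosphate in 25 mM Hepes, 3 mM DTT and 1 mM EDTA, pH 7.4, with DMSO at ≤1%. Absorbance at 405 nm was monitored continuously at 30 °C for 30 min, then NaOH was added and 405 nm read again. Activity was expressed as % of control, and % inhibition as 100 minus activity.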

[14] = target: T1, Tyrosine-protein phosphatase non-receptor type 1 (Homo sapiens); assay: Inhibition of human recombinant PTP1B at 30 uM after 30 mins relative to control; method in brief: as §2
[15] = test system: Salmonella typhimurium; assay: Antibacterial activity against Salmonella Typhimurium at 10 ug/ml after 48 hrs by tube dilution method; format: functional, organism-based; conditions: Salmonella enterica subsp. enterica serovar Typhimurium; method in brief: as §1
[16] = test system: Salmonella typhimurium; assay: Antibacterial activity against Salmonella Typhimurium at 100 ug/ml after 48 hrs by tube dilution method; format: functional, organism-based; conditions: Salmonella enterica subsp. enterica serovar Typhimurium; method in brief: as §1
[17] = target: T2, Phosphodiesterase 4 (Homo sapiens) (UniProt P27815+Q08499+Q07343+Q08493); assay: Inhibition of human PDE4 at 1 uM after 20 mins; format: protein assay
[18] = target: Dipeptidyl peptidase 4 (Homo sapiens) (UniProt P27487); assay: Inhibition of human recombinant DPP4 at 0.3 uM after 30 mins relative to control
Chain of Dipeptidyl peptidase 4 (Homo sapiens) (P27487 whole entry, looked up): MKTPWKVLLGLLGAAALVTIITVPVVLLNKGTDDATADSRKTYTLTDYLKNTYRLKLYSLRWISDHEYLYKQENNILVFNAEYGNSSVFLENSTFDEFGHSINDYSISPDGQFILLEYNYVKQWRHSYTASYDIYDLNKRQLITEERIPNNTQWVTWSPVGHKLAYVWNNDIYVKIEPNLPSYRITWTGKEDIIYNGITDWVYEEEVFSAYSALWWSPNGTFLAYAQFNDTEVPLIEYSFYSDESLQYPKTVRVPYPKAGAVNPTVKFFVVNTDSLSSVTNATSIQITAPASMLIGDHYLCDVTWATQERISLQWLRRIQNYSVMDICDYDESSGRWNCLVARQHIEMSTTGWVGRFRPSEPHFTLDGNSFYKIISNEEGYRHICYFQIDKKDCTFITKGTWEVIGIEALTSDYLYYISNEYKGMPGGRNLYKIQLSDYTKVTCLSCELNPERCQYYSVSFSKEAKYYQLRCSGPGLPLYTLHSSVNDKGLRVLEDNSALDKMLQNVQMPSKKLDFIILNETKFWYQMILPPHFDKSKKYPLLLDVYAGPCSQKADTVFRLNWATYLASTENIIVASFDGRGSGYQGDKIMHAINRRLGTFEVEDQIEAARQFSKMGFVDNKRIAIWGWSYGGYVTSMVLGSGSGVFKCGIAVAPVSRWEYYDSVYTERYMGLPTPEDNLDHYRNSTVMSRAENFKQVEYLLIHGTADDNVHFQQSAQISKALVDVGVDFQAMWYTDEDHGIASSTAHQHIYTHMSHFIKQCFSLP
Method in brief: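 Recombinant human DPP-IV (10 ng) was run in 25 mM Tris pH 7.4, 140 mM NaCl, 10 mM KCl and 1% BSA with Gly-Pro-AMC substrate. Compounds in DMSO were added, and AMC release was followed kinetically at 30 °C for 30 min (ex 380 / em 460 nm). Percent inhibition was calculated against the solvent-only control.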

[19] = target: T2, Phosphodiesterase 4 (Homo sapiens); conditions: 0.075 uM

Row | SMILES | Activity [1] | Activity [2] | Activity [3] | Activity [4] | Activity [5] | Activity [6] | MIC [7] | Activity [8] | Activity [9] | Activity [10] | Activity [11] | MIC [12] | inhibition [13] | inhibition [14] | Activity [15] | Activity [16] | inhibition [17] | inhibition [18] | inhibition [19]
1 | CC1=C(C(=O)O)N2C(=O)[C@@H](NC(=O)[C@H](N)c3ccccc3)[C@H]2SC1 [CEPHALEXIN ANHYDROUS] | inactive | inactive | Active | Active | Active | Active | 10 µg/mL (≈ 28.8 µM) | inactive | inactive | Active | Active | 200 µg/mL (≈ 576 µM) |  |  |  |  |  |  | 
2 | C=C(O)CN(c1ccccc1C(=O)O)C(CCC(=O)N[C@@H](CCSC)C(=O)O)CNC(=O)C(Cc1cccc(CC)c1)NC(C)=O (some centres undefined) |  |  |  |  |  |  |  |  |  |  |  |  | 49.1% |  |  |  |  |  | 
3 | CC(C)COC(=O)n1c(-c2ccc(C#Cc3ccccc3)cc2)nc2ccccc21 | inactive | inactive | inactive | inactive |  | Active | 500 µg/mL (≈ 1270 µM) | inactive | inactive |  | Active | 500 µg/mL (≈ 1270 µM) |  | 17.4% | inactive | inactive | 17.2% | 0% | 
4 | COc1ccc([C@]2(C#N)CC[C@@H](C(=O)O)CC2)cc1OC1CCCC1 |  |  |  |  |  |  |  |  |  |  |  |  |  |  |  |  |  |  | 45.3%
5 | CCn1c(-c2ccc(C#Cc3ccccc3)cc2)nc2ccccc21 | inactive | inactive | inactive | inactive |  | Active | 500 µg/mL (≈ 1550 µM) | inactive | inactive |  | Active | 500 µg/mL (≈ 1550 µM) |  | 2.2% | inactive | inactive | 13.5% | 0% | 
6 | CCCCOC(=O)n1c(-c2ccc(C#Cc3ccccc3)cc2)nc2ccccc21 | inactive | inactive | inactive | inactive |  | Active | 500 µg/mL (≈ 1270 µM) | inactive | inactive |  | Active | 500 µg/mL (≈ 1270 µM) |  | 5.84% | inactive | inactive | 16.2% | 0% | 
